Activity calls are given as the source filed them. The rule behind the calls is not given here.
How the values were obtained:
Mus musculus [1] = assay: Neurotoxicity in albino Carworth Farms No.1 mouse at 100 mg/kg, ip after 4 hrs by rotarod test; assay type: toxicity, organism-based; settings: in vivo
Procedure, shortened: (§1)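 Mice (albino Carworth Farms No.1) were dosed i.p. at 30, 100 or 300 mg/kg in 0.5% methylcellulose. They were tested 0.5 and 4 h later on a 1-inch knurled rod rotating at 6 rpm. Neurotoxicity was scored if a mouse could not stay on the rod for at least 1 min in each of three trials. Results are given as animals toxic/animals tested, with deaths noted.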

Salmonella typhimurium [2] = assay: Mutagenicity in Salmonella typhimurium TA100 assessed as mutagenic index at 100 ug/plate by Ames test; assay type: toxicity, organism-based; settings: salmonella enterica subsp. enterica serovar typhimurium
Procedure, shortened: (§2)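 Ames preincubation test. Strain culture was grown 12 h at 37 °C in nutrient broth, then mixed with compound in DMSO (final 4, 20, 100, 500, 1000 per plate) and buffer in top agar with trace histidine. This was plated on glucose minimal agar for 48 h at 37 °C. Mutagenic index = revertants with compound / DMSO control revertants, from three independent repeats.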

Salmonella typhimurium [3] = assay: Mutagenicity in Salmonella typhimurium TA100 assessed as mutagenic index at 20 ug/plate by Ames test; assay type: toxicity, organism-based; settings: salmonella enterica subsp. enterica serovar typhimurium; procedure, shortened: as §2
Mus musculus [4] = assay: Neurotoxicity in albino Carworth Farms No.1 mouse at 30 mg/kg, ip after 4 hrs by rotarod test; assay type: toxicity, organism-based; settings: in vivo; procedure, shortened: as §1
Salmonella typhimurium [5] = assay: Mutagenicity in Salmonella typhimurium TA1535 assessed as assessed as mutagenic index at 4 ug/plate by Ames test; assay type: toxicity, organism-based; settings: salmonella enterica subsp. enterica serovar typhimurium; procedure, shortened: as §2
Salmonella typhimurium [6] = assay: Mutagenicity in Salmonella typhimurium TA98 assessed as mutagenic index at 20 ug/plate by Ames test; assay type: toxicity, organism-based; settings: salmonella enterica subsp. enterica serovar typhimurium
Rattus norvegicus [7] = assay: Anticonvulsant activity in Sprague-Dawley rat assessed as protection against maximal electroshock-induced seizures at 30 mg/kg, po after 0.5 hrs; assay type: functional, organism-based
Procedure, shortened: (§3)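 Sprague-Dawley rats were given 30 mg/kg p.o. in 0.5% methylcellulose. Maximal electroshock was applied at 0.25, 0.5, 1.0, 2.0 and 4 h after dosing. Results are reported as number of rats protected / number tested.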

Salmonella typhimurium [8] = assay: Mutagenicity in Salmonella typhimurium TA1535 assessed assessed as mutagenic index at 100 ug/plate by Ames test; assay type: toxicity, organism-based; settings: salmonella enterica subsp. enterica serovar typhimurium
Rattus norvegicus [9] = assay: Anticonvulsant activity in Sprague-Dawley rat assessed as protection against maximal electroshock-induced seizures at 30 mg/kg, po after 0.25 hrs; assay type: functional, organism-based; procedure, shortened: as §3
Rattus norvegicus [10] = assay: Neurotoxicity in Sprague-Dawley rat at 30 mg/kg, po after 4 hrs; assay type: toxicity, organism-based; settings: in vivo
Procedure, shortened: (§4)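 Sprague-Dawley rats were given 30 mg/kg orally in 0.5% methylcellulose. Neurotoxicity was checked at 0.25, 0.5, 1.0, 2.0 and 4 h after dosing. Results are given as number of rats showing neurotoxicity/number tested.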

Salmonella typhimurium [11] = assay: Mutagenicity in Salmonella typhimurium TA100 assessed as assessed as mutagenic index at 1000 ug/plate by Ames test; assay type: toxicity, organism-based; settings: salmonella enterica subsp. enterica serovar typhimurium; procedure, shortened: as §2
[12] = Lipophilicity of the compound using 95% methanol in water at 1 mg/ml by RT-TLC analysis; assay type: physicochemical; settings: buffer
Procedure, shortened: (§5)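 Reversed-phase TLC with a methanol–water mobile phase at the stated methanol content (v/v). Compounds were spotted from 1 mg/mL methanol solutions after 1 h chamber saturation and located under UV light. Rf was measured and RM = log(1/Rf − 1) calculated.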

Salmonella typhimurium [13] = assay: Mutagenicity in Salmonella typhimurium TA98 assessed as mutagenic index at 100 ug/plate by Ames test; assay type: toxicity, organism-based; settings: salmonella enterica subsp. enterica serovar typhimurium
Mus musculus [14] = assay: Anticonvulsant activity in albino Carworth Farms No.1 mouse assessed as protection against subcutaneous dosed pentetrazol-induced seizures at 300 mg/kg, ip after 0.5 hrs; assay type: functional, organism-based
Procedure, shortened: (§6)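 Mouse i.p. screen in Carworth Farms No.1 albino mice at 30, 100 or 300 mg/kg in 0.5% methylcellulose. Testing was at 0.5 and 4 h after injection, by maximal electroshock or by subcutaneous pentetrazol challenge. Scoring was number protected / number used.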

Rattus norvegicus [15] = assay: Neurotoxicity in Sprague-Dawley rat at 30 mg/kg, po after 0.5 hrs; assay type: toxicity, organism-based; settings: in vivo; procedure, shortened: as §4
Salmonella typhimurium [16] = assay: Mutagenicity in Salmonella typhimurium TA98 assessed as number of revertants at 100 ug/plate by Ames test (reference value: 23 +/- 3); assay type: toxicity, organism-based; settings: salmonella enterica subsp. enterica serovar typhimurium
Mus musculus [17] = assay: Anticonvulsant activity in albino Carworth Farms No.1 mouse assessed as protection against subcutaneous dosed pentetrazol-induced seizures at 30 mg/kg, ip after 0.5 hrs; assay type: functional, organism-based; procedure, shortened: as §6
[18] = Lipophilicity of the compound using 75% methanol in water at 1 mg/ml by RT-TLC analysis; assay type: physicochemical; settings: buffer; procedure, shortened: as §5
Rattus norvegicus [19] = assay: Neurotoxicity in Sprague-Dawley rat at 30 mg/kg, po after 1 hr; assay type: toxicity, organism-based; settings: in vivo; procedure, shortened: as §4
Salmonella typhimurium [20] = assay: Mutagenicity in Salmonella typhimurium TA1535 assessed as number of revertants at 4 ug/plate by Ames test (reference value: 10 +/- 3); assay type: toxicity, organism-based; settings: salmonella enterica subsp. enterica serovar typhimurium
Mus musculus [21] = assay: Anticonvulsant activity in albino Carworth Farms No.1 mouse assessed as protection against maximal electroshock-induced seizures at 100 mg/kg, ip after 0.5 hrs; assay type: functional, organism-based; procedure, shortened: as §6
Mus musculus [22] = assay: Anticonvulsant activity in albino Carworth Farms No.1 mouse assessed as protection against subcutaneous dosed pentetrazol-induced seizures at 100 mg/kg, ip after 4 hrs; assay type: functional, organism-based; procedure, shortened: as §6
in vitro [23] = settings: human, HepG2 cells
Mus musculus [24] = assay: Anticonvulsant activity in albino Carworth Farms No.1 mouse assessed as protection against maximal electroshock-induced seizures at 300 mg/kg, ip after 4 hrs; assay type: functional, organism-based; procedure, shortened: as §6
[25] = Hepatotoxicity against human HepG2 cells assessed as cell viability at 25 uM after 24 hrs by MTT assay relative to control; assay type: toxicity, cell-based; settings: read-out: Activity
Procedure, shortened: (§7)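 HepG2 cells (EMEM, 10% FBS, 37 °C, 5% CO₂) were seeded at 1 × 10⁴ per well and cultured overnight. They were then exposed to increasing compound concentrations for 24 h. MTT reagent was added for 3 h and formazan crystals dissolved before reading. Data are mean ± SD of at least three independent experiments, relative to untreated control.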

[26] = Hepatotoxicity against human HepG2 cells assessed as cell viability at 10 uM after 24 hrs by MTT assay relative to control; assay type: toxicity, cell-based; settings: read-out: Activity; procedure, shortened: as §7
Mus musculus [27] = assay: Anticonvulsant activity in albino Carworth Farms No.1 mouse assessed as protection against 6-Hz electroshock-induced seizures at 100 mg/kg, ip after 2 hrs; assay type: functional, organism-based
Procedure, shortened: (§8)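 Carworth Farms No.1 albino mice were dosed i.p. at 100 mg/kg (0.5% methylcellulose solution or suspension). 6-Hz seizures were induced at 32 mA at 0.25, 0.5, 1.0, 2.0 and 4 h after injection. Results are given as animals protected / animals tested.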

[28] = Protection index, ratio of TD50 for neurotoxicity in po dosed Sprague-Dawley rat to ED50 for anticonvulsant activity in po dosed Sprague-Dawley rat assessed as maximal electroshock-induced seizures; assay type: toxicity, organism-based; settings: in vivo
Mus musculus [29] = assay: Neurotoxicity in albino Carworth Farms No.1 mouse at 300 mg/kg, ip after 0.5 hrs by rotarod test; assay type: toxicity, organism-based; settings: in vivo; procedure, shortened: as §1
Mus musculus [30] = assay: Anticonvulsant activity in albino Carworth Farms No.1 mouse assessed as protection against 6-Hz electroshock-induced seizures at 100 mg/kg, ip after 4 hrs; assay type: functional, organism-based; procedure, shortened: as §8
Mus musculus [31] = assay: Anticonvulsant activity in albino Carworth Farms No.1 mouse assessed as protection against subcutaneous dosed pentetrazol-induced seizures at 300 mg/kg, ip after 4 hrs; assay type: functional, organism-based; procedure, shortened: as §6
in vitro [32] = settings: human, HepG2 cells; remark: listed apart in the source
in vitro [33] = settings: human, HepG2 cells; remark: listed apart in the source

| Structure (SMILES) | Activity (Mus musculus [1]) | Activity_index (Salmonella typhimurium [2]) | Activity_index (Salmonella typhimurium [3]) | Activity (Mus musculus [4]) | Activity_index (Salmonella typhimurium [5]) | Activity_index (Salmonella typhimurium [6]) | Activity_index (Salmonella typhimurium [8]) | Activity_index (Salmonella typhimurium [11]) | Rm [12] | Activity_index (Salmonella typhimurium [13]) | Activity (Mus musculus [14]) | Activity (Salmonella typhimurium [16]) | Activity (Mus musculus [17]) | Rm [18] | Activity (Salmonella typhimurium [20]) | Activity (Mus musculus [21]) | Activity (Mus musculus [22]) | Activity (Mus musculus [24]) | Activity (Mus musculus [29]) | Activity (Mus musculus [31]) | further results |
| --- | --- | --- | --- | --- | --- | --- | --- | --- | --- | --- | --- | --- | --- | --- | --- | --- | --- | --- | --- | --- | --- |
| O=C(/C=C/c1ccccc1)N1CCC(O)CC1 | Non-toxic | 1 | 0.9 | Non-toxic | 0.5 | 0.8 | 0.9 | 0.9 | -0.6 | 0.7 | Active | 17 | inactive | -0.19 | 5 | Active | inactive | – | – | – | Activity (Rattus norvegicus [7]): inactive; Activity (Rattus norvegicus [9]): inactive; Activity (Rattus norvegicus [10]): Non-toxic; Activity (Rattus norvegicus [15]): Non-toxic; Activity (Rattus norvegicus [19]): Non-toxic |
| CCC(O)CNC(=O)/C=C/c1ccccc1 (racemic) | Non-toxic | 0.8 | 0.8 | Non-toxic | 0.9 | 0.9 | 0.5 | 0.9 | -0.66 | 0.9 | Active | 21 | inactive | -0.18 | 9 | inactive | inactive | inactive | Non-toxic | inactive | viability at 24 h, 10 µM (in vitro [23]): 98%; viability at 24 h, 25 µM [25]: 91.2%; Activity (Rattus norvegicus [9]): Active; Activity (Rattus norvegicus [10]): Non-toxic; viability at 24 h, 10 µM [26]: 94.5%; Activity (Rattus norvegicus [15]): Non-toxic; Activity (Mus musculus [27]): inactive; selectivity ratio [28]: > 12.1; Activity (Rattus norvegicus [19]): Non-toxic; Activity (Mus musculus [30]): inactive; viability at 24 h, 25 µM (in vitro [32]): 97%; viability at 24 h, 100 µM (in vitro [33]): 89% |
| O=C(/C=C/c1ccccc1)N[C@H]1CCCC[C@@H]1O (racemic) | Non-toxic | 0.9 | 1 | Non-toxic | 0.5 | 0.9 | 0.6 | 0.9 | -0.52 | 0.9 | inactive | 20 | inactive | -0.09 | 5 | Active | inactive | inactive | Toxic | inactive | – |
| CCC(CO)NC(=O)/C=C/c1ccccc1 (racemic) | Non-toxic | 0.8 | 0.8 | Non-toxic | 1.1 | 1 | 1.4 | 0.8 | -0.66 | 1 | Active | 22 | inactive | -0.19 | 11 | inactive | inactive | inactive | Non-toxic | inactive | – |
| CC(C)C(CO)NC(=O)/C=C/c1ccccc1 (racemic) | Non-toxic | 1 | 1 | Non-toxic | 0.5 | 0.8 | 0.6 | 1 | -0.63 | 0.8 | inactive | 19 | inactive | -0.1 | 5 | inactive | inactive | Active | Non-toxic | inactive | viability at 24 h, 10 µM (in vitro [23]): 98%; Activity (Rattus norvegicus [7]): inactive; viability at 24 h, 25 µM [25]: 95.7%; Activity (Rattus norvegicus [9]): inactive; Activity (Rattus norvegicus [10]): Non-toxic; viability at 24 h, 10 µM [26]: 95.2%; Activity (Rattus norvegicus [15]): Non-toxic; Activity (Mus musculus [27]): inactive; Activity (Rattus norvegicus [19]): Non-toxic; Activity (Mus musculus [30]): inactive; viability at 24 h, 25 µM (in vitro [32]): 98%; viability at 24 h, 100 µM (in vitro [33]): 90% |
| CC(CO)NC(=O)/C=C/c1ccccc1 (racemic) | Non-toxic | 0.9 | 0.8 | Non-toxic | 1.5 | 0.9 | 0.5 | 0.9 | -0.69 | 0.9 | Active | 21 | inactive | -0.27 | 15 | Active | inactive | Active | Non-toxic | inactive | viability at 24 h, 10 µM (in vitro [23]): 98%; Activity (Rattus norvegicus [7]): inactive; viability at 24 h, 25 µM [25]: 96.6%; Activity (Rattus norvegicus [9]): inactive; Activity (Rattus norvegicus [10]): Non-toxic; viability at 24 h, 10 µM [26]: 97.1%; Activity (Rattus norvegicus [15]): Non-toxic; Activity (Mus musculus [27]): inactive; selectivity ratio [28]: > 8.1; Activity (Rattus norvegicus [19]): Non-toxic; Activity (Mus musculus [30]): inactive; viability at 24 h, 25 µM (in vitro [32]): 98%; viability at 24 h, 100 µM (in vitro [33]): 89% |

Source: ChEMBL document CHEMBL3739352, “Anticonvulsant activity, crystal structures, and preliminary safety evaluation of N-trans-cinnamoyl derivatives of selected (un)modified aminoalkanols” (Eur J Med Chem, 2016)
